Screening data as filed in PubChem.
Hits are enriched below; roughly 5.1% of the tested compounds scored in any of these assays.
STAT1 activator – activators of IFN-gamma induced STAT1 signaling; NIH 3T3 STAT1-luciferase reporter, luminescence; 100% = IFN-gamma alone, no compound; activation (% of control), % at 5.5 µM; hit rate 2.6% among 200,000; AID 932;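 active = activation above the screen-wide mean activation plus 3 SD, cut at about 130% in these data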
STAT3 inh-1 – inhibitors of IL-6 induced STAT3 signaling; U3A cells, IL-6 STAT3-luciferase reporter, luminescence; host cell line lacks STAT1; inhibition, % at 5.5 µM; hit rate 0.89% among 190,000;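 active = inhibition above the mean inhibition across all screened compounds plus 3 SD, cut at about 44% in these data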
NF-kB expr up – raises NF-kB expression in human neuronal cells. fold change at 12.5 µM. hit rate 1.6% among 190,000. NF-kB reporter expression; active compounds read high; in the data active = fold change above about 3.3
STAT3 act – activators of IL-6 induced STAT3 signaling. U3A cells, IL-6 STAT3-luciferase reporter, luminescence; 100% = signal with IL-6 EC80 alone. activation (% of control), % at 5.6 µM. hit rate 0.91% among 190,000. AID 871;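 active = activation above the screen-wide mean of compound activation plus 3 SD, cut at about 130% in these data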
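Test system: Human STAT1-deficient U3A cells with stable STAT3-luciferase reporter | Also added: Interleukin-6, 33 ng/mL | Timing: Compound pre-incubation 1 h before IL-6, then 6 h stimulation at 37 °C | Technique: Luciferase reporter luminescence | Read-out: Percent of IL-6-only median luminescence | Benchmarks: IL-6-only wells as 100% reference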
APP 5'UTR act – APP 5'UTR luciferase reporter activation | SH-SY5Y APP 5'UTR luciferase reporter, luminescence; zero percent = DMSO vehicle wells | activation, % at 2 µM | hit rate 1% among 190,000 | AID 1276;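 active = activation above a set limit, based on mean plus 3 SD of controls, cut at about 140% in these data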
STAT1 blocker – STAT1 signaling inhibition | NIH 3T3 STAT1-luciferase reporter, IFN-gamma, luminescence | inhibition, % at 5.5 µM | hit rate 0.35% among 200,000 | AID 920;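 active = inhibition above a set limit, the mean inhibition across all tested compounds plus 3 SD, cut at about 34% in these data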
STAT3 inh-2 – confirmation of STAT3 signaling inhibitors | hit rate 45% among 1,200 | inhibition, % at 5.7 µM | U3A cells, IL-6 STAT3 luciferase reporter, luminescence; cell line lacks STAT1 | shares compounds with STAT3 inh-1;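 active = inhibition above the hit cutoff computed for the primary STAT3 screen, cut at about 44% in these data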
NFkB inh 2 – NF-kappaB inhibition in STAT3 inhibitor counter-screen; HEK293T NF-kB luciferase reporter, TNF-alpha induced; hit rate 36% among 1,200; shares compounds with STAT3 inh-1; inhibition, % at 5.7 µM; AID 1308;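 active = inhibition above the mean of solvent-only control wells plus 3 SD, cutoff set per campaign, cut at about 13% in these data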
STAT1 inh STAT3c – inhibits STAT1, counter-screen to STAT3 inhibitors. shares compounds with STAT3 inh-1. NIH 3T3 STAT1-luciferase reporter, IFN-gamma induced, luminescence. inhibition, % at 5.7 µM. hit rate 27% among 1,200. AID 1317;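 active = inhibition above the mean plus 3 SD of solvent-only control wells, limit set per screening run, cut at about 16% in these data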
A number is an active result; - = inactive; . = no result given.

SMILES	STAT1 activator	STAT3 inh-1	NF-kB expr up	STAT3 act	APP 5'UTR act	STAT1 blocker	STAT3 inh-2	NFkB inh 2	STAT1 inh STAT3c
Nc1nonc1C(=O)N/N=C/c1ccncc1	-	-	-	-	-	-	.	.	.
O=C(CSc1nnc2c(Cl)cc(C(F)(F)F)cn12)N(Cc1ccccc1)Cc1ccccc1	-	-	-	-	-	-	.	.	.
Cc1ccc(C(=O)Nc2nnc(SCC(=O)N3CCCc4ccccc43)s2)cc1	-	62	7.1	-	-	-	71	56	49
O=C(N/N=C/c1cccs1)C(=O)N1CCCC1	-	-	.	-	-	-	.	.	.
CN(C)S(=O)(=O)c1ccc(C(=O)Nc2nc(-c3cc4ccccc4o3)cs2)cc1	-	53	-	-	-	-	76	20	16
COc1ccc(N(C(=O)Cc2cccs2)C(C(=O)NC2CCCCC2)c2cccn2C)cc1OC (stereo not drawn)	-	-	-	-	-	-	.	.	.
CCOC(=O)c1[nH]c2ccccc2c1NC(=O)c1ccco1	-	-	-	-	-	-	.	.	.
Cc1cc(C(=O)c2ccccc2)nc2ccccc12	-	-	-	-	-	-	.	.	.
Cc1[nH]c(-c2ccco2)nc1C(=O)O	-	-	-	-	-	-	.	.	.
CCSc1nc2ccc(N3C(=O)C4C5C=CC(C5)C4C3=O)cc2s1 (stereo not drawn)	-	-	-	-	-	-	.	.	.
CC(CS(=O)(=O)c1cccc2cccnc12)N1CCCCC1 (stereo not drawn)	-	-	-	-	-	-	.	.	.
COc1ccc(CN(C)Cc2nc(Cc3cccc(F)c3)no2)c2cccnc12	-	61	-	-	-	-	62	19	26
Cc1nc(NCc2ccccn2)c2ccccc2n1	-	49	-	-	-	-	-	-	-
Cc1cc(C)c(N=Cc2c(O)n(-c3nccs3)c(=O)c3ccccc23)c(C)c1	-	-	-	-	-	-	.	.	.
CCCCc1ccc(/C=C(\C#N)C(N)=S)s1	-	44	-	-	-	-	-	-	17
Cn1nc(C(C)(C)C)cc1C(=O)NCc1ccc(N2CCCC2=O)cc1	-	59	-	-	-	-	63	29	33
CC(=O)c1c(C)[nH]c(C(=O)CSc2nc3ccccc3n2C)c1C	-	50	-	-	-	-	-	-	-
O=C(Nc1ccc(-c2nnc(-c3ccccc3)o2)cc1)C(F)(F)F	-	-	-	-	-	-	.	.	.
CNC(=S)Nc1cccc(C(=O)O)c1	-	-	-	-	-	-	.	.	.
COc1ccc(-c2nnc(SCC(=O)NCc3ccco3)o2)cc1	-	-	-	-	-	-	.	.	.
COc1ccc(NC(NC(=O)c2ccc(OC)cc2)C(Cl)(Cl)Cl)cc1 (stereo not drawn)	-	50	-	-	-	-	-	-	-
Cc1ccc2c(C)nc(Nc3nc(CSc4nc5ccccc5[nH]4)cc(=O)[nH]3)nc2c1	-	53	-	-	-	-	45	-	-
NC(=O)C1CCN(c2ccc(S(=O)(=O)N3CCC(Cc4ccccc4)CC3)cn2)CC1	-	64	-	-	-	-	55	-	-
COc1ccc(NC(=O)CSc2nnc(-c3ccccc3C)n2N)cc1OC	-	-	-	-	-	-	.	.	.
O=C(Nc1nc(-c2cc3ccccc3o2)cs1)c1ccc(S(=O)(=O)N2CCCC2)cc1	-	58	-	-	-	-	77	25	20
SMILES	STAT1 activator	STAT3 inh-1	NF-kB expr up	STAT3 act	APP 5'UTR act	STAT1 blocker	STAT3 inh-2	NFkB inh 2	STAT1 inh STAT3c
O=C(COc1ccc(Cl)cc1)Nc1ccc2c(c1)CCC2	-	-	-	-	-	-	.	.	.
c1ccc2c(c1)[nH]c1c(N3CCCC3)ncnc12	-	46	-	-	-	-	-	18	23
COc1ccc(C)cc1C(=O)CCC(=O)Nc1ccccc1N1CCOCC1	-	-	-	-	-	-	.	.	.
CCOc1ccc(Br)cc1CNCCN1CCOCC1	-	-	-	-	-	-	.	.	.
C=CCNc1cc(C)oc(=O)c1C(=O)CC	-	-	-	-	-	-	.	.	.
Cc1ccc(-c2cc(NC(=O)CCl)n(-c3ccccc3)n2)cc1	-	-	-	-	-	-	.	.	.
N#Cc1c(NC(=O)c2ccccc2)sc2c1CCCCC2	136	52	3.8	-	198	-	-	-	-
O=C(c1cc2c(s1)CCCC2)N1CCN(c2ccccc2)CC1	-	-	-	-	-	-	.	.	.
CC(C)C(NC(=O)c1ccc(C(C)(C)C)cc1)C(=O)Nc1cccc(S(N)(=O)=O)c1 (stereo not drawn)	-	44	-	-	-	-	-	-	-
Cc1nn(Cc2ccc(Cl)cc2Cl)c(C)c1NC(=O)C1C2CCC(O2)C1C(=O)O (stereo not drawn)	-	47	-	-	-	-	-	-	-
O=C(NNC(=O)c1ccc(NC(=O)c2ccccc2)cc1)c1ccccc1	-	-	-	-	-	-	.	.	.
Cc1cc(NC(=O)Cc2ccccc2)c2ccccc2n1	-	72	-	-	-	-	69	22	25
CCc1ccc(CNC(=O)C(=O)NCC2CCCO2)cc1 (stereo not drawn)	-	-	-	-	-	-	.	.	.
CCN(CCn1cccn1)C(=O)CCc1nnc(-c2ccc3c(c2)OCO3)o1	-	-	-	-	-	-	.	.	.
Cc1ccc(Cn2ncc3c(N4CCN(Cc5ccc(Cl)cc5)CC4)ncnc32)cc1	-	54	-	-	-	-	49	25	-
CCC(=O)c1ccc(OCC(O)Cn2c(C)nc3ccccc32)cc1 (stereo not drawn)	-	64	-	-	-	-	53	14	20
Cc1cc(C)c(NC(=O)CCn2nnc3ccccc32)c(C)c1	-	-	-	-	-	-	.	.	.
COc1ccccc1/C=C(/CC(=O)NCc1ccccc1)c1nc2ccccc2s1	-	-	-	-	-	-	.	.	.
COc1cccc(C(=O)Cn2c(=N)n(C)c3ccccc32)c1	-	46	4.4	-	229	-	-	-	-
Cc1nc(-c2ccc(NC(=O)c3ccccc3)cc2)cs1	-	71	7.5	-	184	-	-	-	-
COc1ccc2[nH]c(=O)c(CN(CCCN(C)C)C(=O)Nc3ccccc3)cc2c1	-	-	-	-	-	-	.	.	.
Fc1ccc(NC(=S)Nc2ccc(Cl)cc2Cl)cc1	-	44	-	-	-	-	-	-	-
Cc1cc(C(=O)CSc2nnnn2C)c(C)n1C1CC1	-	-	-	-	-	-	.	.	.
CC(=O)c1c(C)[nH]c(C(=O)OCc2ccc(F)cc2Cl)c1C	-	48	-	-	-	-	54	-	-
O=C1CC(c2ccccc2)CC(O)=C1C=Nc1ccccc1 (stereo not drawn)	-	-	-	-	-	-	.	.	.
